The values below come from ChEMBL document CHEMBL1134626, “Synthesis of potent C(2)-symmetric, diol-based hiv-1 protease inhibitors. Investigation of thioalkyl and thioaryl P1/P1' substituents” (J Med Chem, 2001).

Data set [1] has as its system Human immunodeficiency virus 1. Description: In Vitro anti HIV activity was evaluated in HIV cytopathic assay in MT-4 cells. The settings on record: Human immunodeficiency virus 1, MT4; read-out: ED50 (the source's name). The data set is classed as functional. Summed up:
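HIV cytopathic assay in MT-4 cells; protection quantified with vital dye XTT; ED50 calculated from percent cytoprotection per compound.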

Data set [2] is described as follows: Dissociation constant was measured. In kind it is physicochemical.
Data set [3] concerns the target Human immunodeficiency virus type 1 protease (Human immunodeficiency virus 1, UniProt Q72874). Description: Inhibitory activity against HIV protease expressed in Escherichia coli. Summed up: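 HIV-1 protease cloned and heterologously expressed in E. coli; Ki determined by fluorometric enzyme assay.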
Data set [4] concerns Human immunodeficiency virus 1. Description: Compound was evaluated for Antiviral activity against HIV-1. The data set is classed as functional. The settings on record: read-out: ED50 (the source's name). Summed up:
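HIV cytopathic assay in MT-4 cells; cell protection read out with the vital dye XTT. ED50 taken as the 50% inhibitory concentration, calculated from percent cytoprotection for each compound.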

As for `CNC(=O)[C@@H](NC(=O)[C@H](OCc1ccccc1)[C@H](O)[C@@H](O)[C@@H](OCc1ccccc1)C(=O)N[C@H](C(=O)NC)C(C)C)C(C)C`, in data set [1], the EC50 came out at 1300 nM.
Consider `C=CCS[C@@H](C(=O)NC1c2ccccc2C[C@H]1O)[C@H](O)[C@@H](O)[C@@H](SCC=C)C(=O)N[C@H]1c2ccccc2C[C@H]1O` (stereo not given in full), for which the pKa in data set [2] stood at 9.8. In addition, the EC50 in data set [1] was over 10000 nM. This compound returned a Ki in data set [3] of 16 nM.
The compound `CNC(=O)[C@@H](NC(=O)[C@H](Sc1ccccc1)[C@H](O)[C@@H](O)[C@@H](Sc1ccccc1)C(=O)N[C@H](C(=O)NC)C(C)C)C(C)C` registered a pKa in data set [2] of 6.6. The EC50 in data set [1] was determined as 6300 nM. For the same compound, the Ki in data set [3] was found to be 1.8 nM.
In data set [2], `CNC(=O)[C@@H](NC(=O)[C@H](Sc1ccccc1F)[C@H](O)[C@@H](O)[C@@H](Sc1ccccc1F)C(=O)N[C@H](C(=O)NC)C(C)C)C(C)C` showed a pKa of 6. The EC50 in data set [1] was 3600 nM. In data set [3], the Ki worked out at 0.57 nM.
In the case of `O=C(NC1c2ccccc2C[C@H]1O)[C@H](OCc1ccccc1)[C@H](O)[C@@H](O)[C@@H](OCc1ccccc1)C(=O)N[C@H]1c2ccccc2C[C@H]1O` (stereo not given in full), the EC50 in data set [1] was 96 nM.
Consider `O=C(NC1c2ccccc2C[C@H]1O)[C@H](SCc1ccccc1)[C@H](O)[C@@H](O)[C@@H](SCc1ccccc1)C(=O)N[C@H]1c2ccccc2C[C@H]1O` (stereo not given in full), for which the pKa in data set [2] was determined as 9.7. In addition, the EC50 in data set [1] was determined as 1100 nM. The same compound returned a Ki in data set [3] of 2.8 nM.
For `O=C(NC1c2ccccc2C[C@H]1O)[C@H](Sc1cccs1)[C@H](O)[C@@H](O)[C@@H](Sc1cccs1)C(=O)N[C@H]1c2ccccc2C[C@H]1O` (stereo not given in full), in that order: 6.4, 27 nM and 0.5 nM.
With `CNC(=O)[C@@H](NC(=O)[C@H](Sc1cccs1)[C@H](O)[C@@H](O)[C@@H](Sc1cccs1)C(=O)N[C@H](C(=O)NC)C(C)C)C(C)C`, the pKa in data set [2] is 6.4. Also, the EC50 in data set [1] turned out to be 4200 nM. In data set [3], this compound yielded a Ki of 1 nM.
`O=C(NC1c2ccccc2C[C@H]1O)[C@H](Sc1ccccc1F)[C@H](O)[C@@H](O)[C@@H](Sc1ccccc1F)C(=O)N[C@H]1c2ccccc2C[C@H]1O` (stereo not given in full) displayed a pKa in data set [2] of 6. Besides, in data set [1], the EC50 stood at 110 nM. Further, in data set [3], the Ki is 2.3 nM.
In turn, `O=C(NC1c2ccccc2C[C@H]1O)[C@H](Sc1ccccc1)[C@H](O)[C@@H](O)[C@@H](Sc1ccccc1)C(=O)N[C@H]1c2ccccc2C[C@H]1O` (stereo not given in full) came in with a pKa in data set [2] of 6.6. Besides, the EC50 in data set [1] stood at 260 nM. In data set [3], the affinity corresponds to a Ki of 1.8 nM.
The compound `O=C(NC1c2ccccc2C[C@H]1O)[C@H](SCc1ccccc1F)[C@H](O)[C@@H](O)[C@@H](SCc1ccccc1F)C(=O)N[C@H]1c2ccccc2C[C@H]1O` (stereo not given in full) showed a pKa in data set [2] of 9.2. Also, in data set [1], the EC50 is 210 nM. This compound came in with a Ki in data set [3] of 4.3 nM.
Compound `O=C(NC1c2ccccc2C[C@H]1O)[C@H](Sc1ccccn1)[C@H](O)[C@@H](O)[C@@H](Sc1ccccn1)C(=O)N[C@H]1c2ccccc2C[C@H]1O` (stereo not given in full) displayed a pKa in data set [2] of 9.6. In addition, in data set [1], the EC50 is over 10000 nM. The same compound registered a Ki in data set [3] of 285 nM.
Take `CC(C)(C)NC(=O)[C@@H]1CN(Cc2cccnc2)CCN1C[C@@H](O)C[C@@H](Cc1ccccc1)C(=O)N[C@H]1c2ccccc2C[C@H]1O` [INDINAVIR]: the EC50 in data set [4] worked out at 73 nM.
Regarding `Cc1c(O)cccc1C(=O)N[C@@H](CSc1ccccc1)[C@H](O)CN1C[C@H]2CCCC[C@H]2C[C@H]1C(=O)NC(C)(C)C` [NELFINAVIR], in data set [4], the EC50 came to 56 nM.
For `CC(C)c1nc(CN(C)C(=O)N[C@H](C(=O)N[C@@H](Cc2ccccc2)C[C@H](O)[C@H](Cc2ccccc2)NC(=O)OCc2cncs2)C(C)C)cs1` [RITONAVIR], the EC50 in data set [4] turned out to be 55 nM.
